Measured values from paper PMC7379967 (The Febs Journal, 2018).

Molecular target: human neutrophil proMMP‐9 (Homo sapiens, UniProt P14780)
Format: biochemical
Details: zymography
Summary of the method: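 Neutrophil proMMP-9 was incubated with recombinant human MMP-3 catalytic domain (enzyme/substrate 1/20), either alone or with galectin-3 (proMMP-9/galectin-3 1/10). Samples were taken at 0, 0.16, 0.5, 1, 2 and 3 h. Galectins were expressed in E. coli BL21-AI and affinity-purified on α-lactose agarose. Conversion to active MMP-9 was read by gelatin zymography, with recombinant proMMP-9 standard loaded as a reference.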

Chain of human neutrophil proMMP‐9 (P14780 20-707 limits assumed): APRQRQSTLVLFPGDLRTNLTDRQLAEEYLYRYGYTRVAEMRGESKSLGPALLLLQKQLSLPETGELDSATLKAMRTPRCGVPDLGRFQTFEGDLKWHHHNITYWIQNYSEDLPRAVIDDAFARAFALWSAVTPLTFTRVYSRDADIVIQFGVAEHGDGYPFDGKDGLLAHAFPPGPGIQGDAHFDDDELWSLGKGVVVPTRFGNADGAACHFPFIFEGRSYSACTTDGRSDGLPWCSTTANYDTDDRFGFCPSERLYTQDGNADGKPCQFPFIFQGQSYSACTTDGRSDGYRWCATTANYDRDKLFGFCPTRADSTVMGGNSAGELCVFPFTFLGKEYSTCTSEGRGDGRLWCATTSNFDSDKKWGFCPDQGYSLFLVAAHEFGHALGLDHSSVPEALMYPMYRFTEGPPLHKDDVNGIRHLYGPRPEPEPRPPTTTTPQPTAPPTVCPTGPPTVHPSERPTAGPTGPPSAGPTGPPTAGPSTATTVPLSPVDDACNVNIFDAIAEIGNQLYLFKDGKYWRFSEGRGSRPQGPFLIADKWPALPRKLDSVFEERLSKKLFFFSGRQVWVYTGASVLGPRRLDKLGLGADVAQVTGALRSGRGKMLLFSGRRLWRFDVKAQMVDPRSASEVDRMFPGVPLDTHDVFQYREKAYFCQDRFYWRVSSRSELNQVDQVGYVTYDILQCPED

## galectin‐3: human galectin‐3 (Met1‐Ile250) fused to C‐terminal tag SG(H)6SC, expressed in E. coli
cdMMP‐3 1/20, proMMP‐9/galectin‐3 1/10, 0-3 h, Fig. 9A
  effect on stepwise activation of neutrophil proMMP‐9 by MMP‐3: reduced
overnight, proMMP‐9/galectin‐3 1/10, Fig. 9B
  effect on activation of neutrophil proMMP‐9 by MMP‐3, overnight incubation: prevented activation by MMP‐3
